Published values from different studies.
Compare with care: the assays were run in different laboratories. In brackets after ≈: the same amount, converted by molar mass.

COc1ccc([S+]([O-])c2ccccc2)c(OC)c1OC (centres unmarked)  IC50 (tubulin polymerisation, inhibitor, absorbance; pH 6.6): > 40000 nM
CC(C)C[C@H](NC(=O)[C@H](Cc1ccccc1)NC(=O)c1cnccn1)B(O)O  IC50 (RERF-LC-MS; cell growth or viability, ATP luminescence): 20 nM
Cc1cc(C)cc(COc2cc3c(cc2OCc2cc(C)cc(C)c2)[C@H]2C[C@](O)(Cc4cn(CCc5ccc(N)cc5)nn4)C[C@H](C)N2CC3)c1  IC50 (ASPC1; cell growth or viability, MTT): 568 nM
O=C(O)c1nc2ccccc2c(=O)n1Cc1cn(-c2ccccc2)nn1  IC50 (Nakaseomyces glabratus; microbial growth, broth dilution; ATCC90030; 24 h): 566 µg/mL
Cc1cc(C)cc(COc2cc3c(cc2OCc2cc(C)cc(C)c2)[C@H]2C[C@](O)(Cc4cn(CCc5ccccc5)nn4)C[C@H](C)N2CC3)c1  IC50 (ASPC1; cell growth or viability, MTT): 794 nM
COc1cc(Nc2nccc(-c3cnn4nc(OC)ccc34)n2)cc(C(F)(F)F)c1  IC50 (HEC-1-A; cell growth or viability, ATP luminescence): 1000 nM
Cc1cc(Nc2ncc(Cl)c(Nc3ccccc3S(=O)(=O)C(C)C)n2)c(OC(C)C)cc1C1CCNCC1  inhibition (KARPAS-299; cell growth or viability, MTT; 5 µg/mL, 72 h): 97.7%
Cc1cc(C)cc(COc2cc3c(cc2OCc2cc(C)cc(C)c2)C2CC(O)(Cc4cn(CCCCCCNc5cccc6c5C(=O)N(C5CCC(=O)NC5=O)C6=O)nn4)CC(C)N2CC3)c1 (centres unmarked)  IC50 (ASPC1; cell growth or viability, MTT): 1080 nM
C[C@@H](Oc1cc(-c2cnn(C3CCNCC3)c2)cnc1N)c1c(Cl)ccc(F)c1Cl  inhibition (KARPAS-299; cell growth or viability, MTT; 0.2 µg/mL, 72 h): 75.5%
COc1ccc(Sc2ccc(C)cc2)c(OC)c1OC  IC50 (tubulin polymerisation, inhibitor, absorbance; pH 6.6): > 40000 nM
C[C@@H]1[C@H](O)[C@@H](C)/C=C/C=C/C=C/C=C/C=C/C=C/C=C/[C@H](O[C@@H]2O[C@H](C)[C@@H](O)[C@H](N)[C@@H]2O)C[C@@H]2O[C@](O)(C[C@@H](O)C[C@@H](O)[C@H](O)CC[C@@H](O)C[C@@H](O)CC(=O)O[C@H]1C)C[C@H](O)[C@H]2C(=O)O  MFC (Cryptococcus neoformans; microbial killing; ATCC90113): 1.5 µg/mL (≈ 1.62 µM)
COc1ccc(S(=O)(=O)c2ccc(C)cc2)c(OC)c1OC  IC50 (tubulin polymerisation, inhibitor, absorbance; pH 6.6): > 40000 nM
CCOC(=O)c1nc2ccccc2c(=O)n1Cc1cn(-c2cccc(F)c2)nn1  IC50 (Nakaseomyces glabratus; microbial growth, broth dilution; ATCC90030; 24 h): 365 µg/mL
Cc1cc(C)cc(COc2cc3c(cc2OCc2cc(C)cc(C)c2)[C@H]2C[C@](O)(Cc4cn(Cc5cnccn5)nn4)C[C@H](C)N2CC3)c1  IC50 (ASPC1; cell growth or viability, MTT): 753 nM
